Columns and labels:
Rattus norvegicus [1] = organism: Rattus norvegicus; experiment: Inhibition of [3H]norepinephrine reuptake at norepinephrine transporter in CD Charles River albino rat brain synaptosomes at 10^-5 M after 5 mins by scintillation counting analysis; format: subcellular
Summary of the method: (§1)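 Synaptosomes were taken from the 0.8/1.2 M sucrose gradient interface and resuspended in Krebs Ringer phosphate with pargyline (1.6 mg/100 mL) and glucose (237 mg/100 mL). They were incubated with unlabelled norepinephrine and [3H]norepinephrine for 5 min at 30 °C, quenched with cold buffer, and pelleted at 10000g. Pellet counts, minus post-incubation tracer blanks, gave % inhibition as (control − sample)/control cpm.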

[2] = Inhibition of [3H]norepinephrine reuptake at norepinephrine transporter in CD Charles River albino rat brain synaptosomes after 5 mins by scintillation counting analysis; format: subcellular; summary of the method: as §1
Rattus norvegicus [3] = organism: Rattus norvegicus; experiment: Inhibition of [3H]norepinephrine reuptake at norepinephrine transporter in rat brain at 10^-5 M by scintillation counting analysis; format: tissue-based
[4] = target: Sodium-dependent serotonin transporter (Homo sapiens) (UniProt P31645); experiment: Inhibition of serotonin reuptake at SERT (unknown origin) at 10^-5 M
[5] = target: Sodium-dependent dopamine transporter (Homo sapiens) (UniProt Q01959); experiment: Inhibition of dopamine reuptake at DAT (unknown origin) at 10^-5 M
Sequence of Sodium-dependent dopamine transporter (Homo sapiens) (Q01959 whole entry): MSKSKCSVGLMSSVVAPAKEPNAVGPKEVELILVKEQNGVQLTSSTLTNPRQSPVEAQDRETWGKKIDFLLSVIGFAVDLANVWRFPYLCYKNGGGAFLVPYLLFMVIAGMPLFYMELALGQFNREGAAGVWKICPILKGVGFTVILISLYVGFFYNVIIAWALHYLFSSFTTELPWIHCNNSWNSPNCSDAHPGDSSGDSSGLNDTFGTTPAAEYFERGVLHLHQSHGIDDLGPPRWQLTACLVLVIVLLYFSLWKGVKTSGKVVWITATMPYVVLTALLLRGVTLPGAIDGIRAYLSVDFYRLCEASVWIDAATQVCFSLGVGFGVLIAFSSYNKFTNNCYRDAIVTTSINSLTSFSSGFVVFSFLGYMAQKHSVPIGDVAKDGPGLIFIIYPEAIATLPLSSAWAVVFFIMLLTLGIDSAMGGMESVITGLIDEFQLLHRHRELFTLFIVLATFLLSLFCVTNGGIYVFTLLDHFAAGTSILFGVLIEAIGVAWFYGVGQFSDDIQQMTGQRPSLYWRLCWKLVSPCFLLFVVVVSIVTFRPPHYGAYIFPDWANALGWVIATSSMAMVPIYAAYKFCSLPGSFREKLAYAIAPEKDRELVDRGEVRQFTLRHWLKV

Sequence of Sodium-dependent serotonin transporter (Homo sapiens) (P31645 whole entry, looked up): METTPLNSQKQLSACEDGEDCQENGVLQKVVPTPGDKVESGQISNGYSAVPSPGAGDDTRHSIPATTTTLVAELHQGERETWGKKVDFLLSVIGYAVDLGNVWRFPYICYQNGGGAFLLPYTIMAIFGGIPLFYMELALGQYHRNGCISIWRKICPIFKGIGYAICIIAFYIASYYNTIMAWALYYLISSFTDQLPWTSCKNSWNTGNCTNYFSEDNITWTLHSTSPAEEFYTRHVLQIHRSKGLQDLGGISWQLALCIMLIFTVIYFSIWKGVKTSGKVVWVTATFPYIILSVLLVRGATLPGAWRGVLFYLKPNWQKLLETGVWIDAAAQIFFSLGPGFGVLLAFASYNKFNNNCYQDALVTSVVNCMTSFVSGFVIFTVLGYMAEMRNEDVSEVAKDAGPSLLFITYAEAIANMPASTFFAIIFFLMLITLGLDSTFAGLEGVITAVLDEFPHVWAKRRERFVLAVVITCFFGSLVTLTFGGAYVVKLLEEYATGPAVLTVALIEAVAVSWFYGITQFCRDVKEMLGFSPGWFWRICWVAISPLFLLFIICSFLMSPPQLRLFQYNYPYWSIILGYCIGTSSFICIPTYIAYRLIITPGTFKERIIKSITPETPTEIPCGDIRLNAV

Compound	inhibition (Rattus norvegicus [1])	IC50 [2]	inhibition (Rattus norvegicus [3])	inhibition [4]	inhibition [5]
CN1CC[C@H]2OC(=O)c3ccccc3[C@@H]2C1 (relative stereo)	36%	320 µM	11%	0%	3%
COC(=O)[C@H]1[C@@H](OC(=O)c2ccccc2)C[C@@H]2CC[C@H]1N2C [COCAINE]		0.575 µM			
CN1CCc2oc(=O)c3ccccc3c2C1		320 µM			
CN1[C@@H]2CC[C@H]1C[C@H](OC(=O)c1ccccc1)C2		5.6 µM			
CN1CC[C@H]2OC(=O)c3ccccc3[C@H]2C1 (relative stereo)	0%	650 µM			
